Publication PMC9371711 (Proceedings of the National Academy of Sciences of the …, 2022)

Legend:
TB77 cells [1] = assay: Muse Annexin V & Dead Cell Assay; format: cell-based, human; conditions: 10, 30, 50 μM; 24, 48, 72 h; time and dose dependent
TB77 cells [2] = assay: TB77 proliferation, CCK8; format: cell-based, human; conditions: 1, 10, 30 μM, 1% serum, CCK8 9 d posttreatment; P = 0.0011
[3] = cited from earlier work
TB77 cells [4] = assay: Cell cycle, propidium iodide flow cytometry; format: cell-based, human; conditions: 10, 30, 50 μM
GBM96 spheroids = assay: Spheroid invasion in 50% Matrigel; format: cell-based, human; conditions: GBM96, dose-dependent, area covered by invading cells
In short: (§1)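 Primary-cell spheroids were embedded in 50% Matrigel and exposed to test compound. Invasion was followed over time as the area covered by invading cells, by image thresholding. Values are mean area in pixels ± SEM. Groups were compared by ANOVA with Tukey's test.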

GBM31 = assay: Proliferation of GBM31; format: cell-based, human; conditions: 1, 10, 30 μM, 1% serum, CCK8 9 d
In short: (§2)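 Primary GBM explants in 1% serum were exposed to test compound at 1, 10 and 30 μM. Viability was read by CCK8 9 d posttreatment. Values are mean A450 normalised to untreated control ± SEM.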

[5] = system: TB26, TB43, TB48, GBM59, GBM96 primary GBM cultures; assay: Proliferation of AGTR2-expressing primary GBM cultures, CCK8; format: cell-based, human; conditions: GBM59, 1% serum, CCK8 9 d
In short: as §2

TB48 spheroids = assay: Spheroid invasion in 50% Matrigel; format: cell-based, human; conditions: TB48, 30 μM
In short: as §1

[6] = In vivo brain biodistribution, LC-MS/MS; design: species or system C57BL/6 mice; conditions: i.v., 30 min after dosing
hCMEC/D3 = assay: Endothelial cell tube formation with GBM-conditioned media; format: cell-based, human; conditions: 6-h incubation with media of TB77 treated with 30 μM EMA401
In short: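 Conditioned media came from untreated TB77 cells or TB77 treated with 10 μM AT1R antagonist and 30 μM test compound. hCMEC/D3 endothelial cells were incubated in these media for 6 h. Read-outs were total segment length (pixels) and number of meshes, as mean ± SEM. Groups were compared by ANOVA with Tukey's multiple comparisons.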

TB77 cells [7] = assay: RNA sequencing, whole-transcriptome analysis; format: cell-based, human; conditions: 30 µM, 24 h; for number of differentially expressed genes vs untreated control: P < 0.01; for number of unique differentially expressed genes: not shared with the other antagonist
[8] = system: caspase-3/7 in TB77 cells; assay: Caspase-Glo 3/7 Assay; format: cell-based, human; conditions: 30 μM
[9] = system: TB43, TB48, GBM59, GBM96 primary GBM cultures; assay: Proliferation of primary GBM cultures with EMA401, A3E, TMZ, CCK8; format: cell-based, human; conditions: for sensitivity of GBM96: GBM96 (lacks AGTR1), A3E 10 μM
rat AT1R = conditions: read-out: IC50 at rat AT1R; cited from earlier work
[10] = system: TB48, TB77, GBM96 spheroids; assay: 3D spheroid growth, CCK8; format: cell-based, human; conditions: 10, 30, 50 μM, CCK8 9 d posttreatment
In short: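 TB48, TB77 and GBM96 primary cells grown as 3D spheroids were exposed to test compound at 10, 30 and 50 μM. Growth was read by CCK8 9 d posttreatment. Values are mean A450 normalised to untreated control ± SEM. Groups were compared by ANOVA with Tukey's test.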

[11] = system: 8MG, TB26, TB77 GBM cells; assay: Growth of AT2R-expressing GBM cells with AngII and antagonists, low serum; format: cell-based, human; conditions: 1% FBS, 6 d; for effect of antagonist on AngII-enhanced growth: antagonist 10 μM + 10 nM AngII
In short: (§3)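 Cells in 1% FBS received 10 nM AngII, AT1R or AT2R antagonists at 10 μM, each antagonist plus AngII, or both antagonists together. Established lines were read by SRB staining and primary cultures by CCK8, 6 d posttreatment. Values are mean absorbance normalised to untreated control ± SEM. Groups were compared by ANOVA with Tukey's test.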

GBM59 = assay: TMZ sensitivity of primary GBM cells, SRB; format: cell-based, human; conditions: TMZ 2-512 μM, 10% FBS, SRB after 9 days
U87-GFP/luc tumors [12] = assay: Subcutaneous U87-GFP/luc xenograft model of GBM; format: in vivo, NSG mice
In short: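 2 × 10⁶ U87-GFP/luc cells were injected into the flanks of NSG mice. Once tumours were established, mice were randomised to test compound, comparators or vehicle (PBS, 5% DMSO, 5% solutol), n = 7–9 per group, and treated for 21 d. Tumour volume and final tumour weight are reported as mean ± SEM.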

U87-GFP/luc tumors [13] = assay: Orthotopic; format: in vivo, BALB/c nude mice
In short: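 2 × 10⁵ U87-GFP/luc cells were implanted into the right cerebral cortex. After 7 d, mice were randomised to test compound or vehicle (PBS, 5% DMSO, 5% solutol), n = 6 each, dosed daily i.p. for 14 d. IVIS bioluminescence was imaged twice weekly and body weight tracked. Tumour sections were scored for H&E tumour area, fluorescent integrin β3 intensity and TUNEL intensity.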

AT2R = conditions: cited from earlier work; for Kd: read-out: KD (Dissociation constant) for AT2R
TB82 = assay: Growth of GBM cells expressing AT1R but not AT2R with AngII, low serum; format: cell-based, human; conditions: 10 nM AngII, 1% FBS, 6 d
In short: as §3

Which results are given for COc1ccc2c(c1OCc1ccccc1)C[C@@H](C(=O)O)N(C(=O)C(c1ccccc1)c1ccccc1)C2 [EMA401]?
early apoptotic cells (TB77 cells [1]): significant increase in early apoptotic cells; growth inhibition compared with PD123319 (TB77 cells [2]): significantly more potent growth inhibition than PD123319; blood-brain barrier penetration [3]: inability of EMA401 to penetrate the blood–brain barrier; cell-cycle parameters (TB77 cells [4]): No changes in cell-cycle parameters; spheroid invasiveness (GBM96 spheroids): significantly reduced the invasiveness; sensitivity of GBM31 to growth inhibition (GBM31): insensitive; growth inhibition of TMZ-insensitive GBM59 [5]: efficiently inhibited; spheroid invasiveness (TB48 spheroids): significantly reduced; EMA401 metabolite (peak at 3.7 min, m/z 314) in brain samples [6]: a metabolite was identified; total segment length of endothelial tubes (hCMEC/D3): significantly reduced; number of differentially expressed genes vs untreated control (TB77 cells [7]): 5,498 genes; down-regulation of FGF18 (TB77 cells [7]; RNA-seq): 2.7 fold; down-regulation of G6PD (TB77 cells [7]; RNA-seq): 1.26 fold; down-regulation of PDK2 (TB77 cells [7]; RNA-seq): 1.29 fold; down-regulation of PDK4 (TB77 cells [7]; RNA-seq): 1.29 fold; down-regulation of PIDD1 (TB77 cells [7]; RNA-seq): 1.3 fold; down-regulation of TKT (TB77 cells [7]; RNA-seq): 1.33 fold; up-regulation of CASP3 (TB77 cells [7]; RNA-seq): 1.43 fold; up-regulation of MAP2K3 (TB77 cells [7]; RNA-seq): 1.7 fold; up-regulation of NFKB2 (TB77 cells [7]; RNA-seq): 1.5 fold; up-regulation of RelB (TB77 cells [7]; RNA-seq): 2.4 fold; up-regulation of TNFRSF21 (TB77 cells [7]; RNA-seq): 1.5 fold; number of unique differentially expressed genes (TB77 cells [7]): 4,211 genes; enhancement of caspase-3/7 activation ([8]; 24 h, luminescence, P < 0.0001): 30%; caspase-3/7 activation ([8]; 48 h): returned to baseline levels; antiproliferative potency compared with TMZ ([9]; EMA401 30 μM, TMZ 30 μM, 1% serum, CCK8 9 d): greater potency than TMZ; sensitivity of GBM96 ([9]; EMA401 30 μM): especially sensitive; IC50 (rat AT1R): 408 µM; spheroid growth sensitivity [10]: sensitive

For CCCCc1nc(Cl)c(CO)n1Cc1ccc(-c2ccccc2-c2nn[nH]n2)cc1 [losartan], which “effect of antagonist on AngII-enhanced growth” value [11] is on record?
Its value is “no effects were observed”.

With Cn1nnc2c(C(N)=O)ncn2c1=O [TMZ, temozolomide] as the compound, how does the “sensitivity of GBM59 to TMZ” value (GBM59) read?
The value was “insensitive”.

Which results are given for COc1ccc2c(c1OCc1ccccc1)C[C@@H](C(=O)OCC(=O)NCCCC[C@H](NC(=O)CNC(=O)[C@H](CCCNC(=N)N)NC(=O)[C@H](CO)NC(=O)CNC(=O)CNC(=O)[C@H](Cc1ccc(O)cc1)NC(=O)[C@H](Cc1ccccc1)NC(=O)[C@H](Cc1ccccc1)NC(=O)[C@@H](NC(=O)COC(=O)[C@@H]1Cc3c(ccc(OC)c3OCc3ccccc3)CN1C(=O)C(c1ccccc1)c1ccccc1)[C@@H](C)O)C(=O)N[C@@H](CCCNC(=N)N)C(=O)N[C@@H](CC(N)=O)C(=O)N[C@@H](CC(N)=O)C(=O)N[C@@H](Cc1ccccc1)C(=O)N[C@@H](CCCCNC(=O)COC(=O)[C@@H]1Cc3c(ccc(OC)c3OCc3ccccc3)CN1C(=O)C(c1ccccc1)c1ccccc1)C(=O)N[C@H](C(=O)N[C@@H](CCC(=O)O)C(=O)N[C@@H](CCC(=O)O)C(=O)N[C@@H](Cc1ccc(O)cc1)C(=O)O)[C@@H](C)O)N(C(=O)C(c1ccccc1)c1ccccc1)C2 [A3E]?
tumor size, volume and weight vs vehicle- or EMA401-treated groups (U87-GFP/luc tumors [12]; A3E 25.88 mg/kg i.p. daily, 21 d, NSG mice): significantly smaller size; efficacy compared with TMZ (U87-GFP/luc tumors [12]; A3E 25.88 mg/kg, TMZ 30 mg/kg, i.p. daily): slightly more effective than TMZ, though this was not significant; EMA401 metabolite (peak at 3.7 min, m/z 314) in brain samples [6]: not detected; antiproliferative effect compared with EMA401 ([9]; A3E 10 μM vs EMA401 30 μM, 1% serum, CCK8 9 d): equivalent inhibition to native EMA401 at a three-fold lower dose; sensitivity of GBM96 ([9]; EMA401 30 μM): especially sensitive; reduction of tumor size vs vehicle control (U87-GFP/luc tumors [13]; A3E 25.88 mg/kg i.p. daily for 14 d, bioluminescent imaging (IVIS), n = 6): 40%; integrin β3 staining (angiogenesis) of tumor sections (U87-GFP/luc tumors [13]; n = 2, P = 0.17): reduction in integrin-β3 staining; apoptosis, TUNEL assay of tumor sections (U87-GFP/luc tumors [13]; n = 3, P = 0.056): apoptosis was enhanced; tumor area, H&E staining, vs saline group (U87-GFP/luc tumors [13]; n = 5, P = 0.084): consistently smaller; toxicity by body weight (U87-GFP/luc tumors [13]; subcutaneous or intracranial models, no significant weight loss over the study): no detectable toxicity

For “angiotensin II (DRVYIHPF; Angiotensin-2; UniProt P01019 25-32, looked up) [AngII]”, which “selectivity for AT2R over AT1R” value (AT2R) is on record?
The value was 10 fold.

What about the Kd (AT2R) of the same compound?
The Kd was 0.0016 µM.

What about the “cell growth with exogenous AngII” value (TB82) of the same compound?
The value was “minimally increased”.

And the “cell growth with exogenous AngII” value ([11]; 10 nM AngII, SRB or CCK8)?
Its value is “significantly enhanced”.

With Cc1cc(Cn2cnc3c2C[C@@H](C(=O)O)N(C(=O)C(c2ccccc2)c2ccccc2)C3)ccc1N(C)C [PD123319] as the compound, how does the Kd (AT2R) read?
The Kd was 0.0717 µM.

What about the “number of differentially expressed genes vs untreated control” value (TB77 cells [7]) of the same compound?
The value was 2,195 genes.

What about the “number of unique differentially expressed genes” value (TB77 cells [7]) of the same compound?
Its value is 908 genes.

And the “proliferation in the absence of exogenous AngII” value ([11]; 10 μM, significant in 8MG and TB77)?
Its value is “inhibited the proliferation”.

What about the “effect of antagonist on AngII-enhanced growth” value [11] of the same compound?
The value was “blocked the enhanced growth”.

What about the IC50 (rat AT1R) of the same compound?
Its IC50 is 210 µM.
